Results reported in ChEMBL document CHEMBL1140193, “Synthesis and anti-inflammatory evaluation of methylene bridged benzofuranyl imidazo[2,1-b][1,3,4]thiadiazoles” (Eur J Med Chem, 2008).

Columns and labels:
Rattus norvegicus [1] = experiment: Analgesic activity in Wistar albino rat […] assessed as increase in reaction time for tail withdrawal at 100 mg/kg, po after 180 mins by tail flick method; type: functional
Rattus norvegicus [2] = experiment: Antiinflammatory activity in Wistar albino rat assessed as inhibition of carrageenan-induced paw oedema at 100 mg/kg, po measured 5 hrs after carrageenan challenge; type: functional
Summary of the method: (§1)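 Albino rats, 6 per group, dosed orally at 100 mg kg^-1; ibuprofen 100 mg kg^-1 as standard. One hour after dosing, 0.1 ml of 1% carrageenan with 2% gum acacia in normal saline injected subplantar into the right hind paw. Paw volume measured by plethysmometer; % inhibition versus control calculated. One-way ANOVA with Dunnett's t test.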

Rattus norvegicus [3] = experiment: Antiinflammatory activity in Wistar albino rat assessed as inhibition of carrageenan-induced paw oedema at 100 mg/kg, po measured 0.5 hrs after carrageenan challenge; type: functional; summary of the method: as §1
Rattus norvegicus [4] = experiment: Toxicity in Wistar albino rat assessed as induction of convulsions and tremors up to 3 g/kg, po after 8 hrs; type: organism-based; conditions: in vivo, 3000 mg/kg
Summary of the method: (§2)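 Acute toxicity: albino rats of either sex in groups of six, oral doses from 100 up to 3000 mg kg^-1. Rats observed continuously for 8 h for changes in motor activity, ataxia, tremors, convulsions, sedation and lacrimation. Ulceration and haemorrhagic spots also inspected.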

Rattus norvegicus [5] = experiment: Analgesic activity in Wistar albino rat […] assessed as reaction time for tail withdrawal at 100 mg/kg, po after 30 mins by tail flick method; type: functional
Rattus norvegicus [6] = experiment: Toxicity in Wistar albino rat assessed as induction of gastric ulceration up to 3 g/kg, po after 8 hrs; type: organism-based, Stomach; conditions: in vivo, 3000 mg/kg; summary of the method: as §2
Rattus norvegicus [7] = experiment: Antiinflammatory activity in Wistar albino rat assessed as inhibition of carrageenan-induced paw oedema at 100 mg/kg, po measured 1 hr after carrageenan challenge; type: functional; summary of the method: as §1
Rattus norvegicus [8] = experiment: Analgesic activity in Wistar albino rat […] assessed as reaction time for tail withdrawal at 100 mg/kg, po after 180 mins by tail flick method; type: functional
Rattus norvegicus [9] = experiment: Antiinflammatory activity in Wistar albino rat assessed as inhibition of carrageenan-induced paw oedema at 100 mg/kg, po measured 4 hrs after carrageenan challenge; type: functional; summary of the method: as §1
Rattus norvegicus [10] = experiment: Toxicity in Wistar albino rat assessed as induction of sedation up to 3 g/kg, po after 8 hrs; type: organism-based; conditions: in vivo, 3000 mg/kg; summary of the method: as §2
Rattus norvegicus [11] = experiment: Analgesic activity in Wistar albino rat […] assessed as reaction time for tail withdrawal at 100 mg/kg, po after 300 mins by tail flick method; type: functional
Summary of the method: (§3)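 Rat tail-flick test: latency for the rat to withdraw its tail from hot water at 55 ± 0.5 °C. Drugs given orally. Reaction time in seconds read at 60, 90, 120 and 300 min after dosing. Treated animals compared with control and with a nimesulide standard. Wistar albino rats, 150-200 g, either sex; food withdrawn 12 h before and during testing.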

Rattus norvegicus [12] = experiment: Analgesic activity in Wistar albino rat […] assessed as increase in reaction time for tail withdrawal at 100 mg/kg, po after 300 mins by tail flick method; type: functional; summary of the method: as §3
Rattus norvegicus [13] = experiment: Toxicity in Wistar albino rat assessed as induction of haemorrhagic spots up to 3 g/kg, po after 8 hrs; type: organism-based; conditions: in vivo, 3000 mg/kg; summary of the method: as §2
Rattus norvegicus [14] = experiment: Analgesic activity in Wistar albino rat […] assessed as reaction time for tail withdrawal at 100 mg/kg, po after 60 mins by tail flick method; type: functional; summary of the method: as §3
Rattus norvegicus [15] = experiment: Antiinflammatory activity in Wistar albino rat assessed as inhibition of carrageenan-induced paw oedema at 100 mg/kg, po measured 2 hrs after carrageenan challenge; type: functional; summary of the method: as §1
Rattus norvegicus [16] = experiment: Antiinflammatory activity in Wistar albino rat assessed as inhibition of carrageenan-induced paw oedema at 100 mg/kg, po measured 3 hrs after carrageenan challenge; type: functional; summary of the method: as §1
Rattus norvegicus [17] = experiment: Toxicity in Wistar albino rat assessed as effect on motor activity up to 3 g/kg, po after 8 hrs; type: organism-based; conditions: in vivo, 3000 mg/kg; summary of the method: as §2
Rattus norvegicus [18] = experiment: Analgesic activity in Wistar albino rat […] assessed as reaction time for tail withdrawal at 100 mg/kg, po after 120 mins by tail flick method; type: functional; summary of the method: as §3
Rattus norvegicus [19] = experiment: Toxicity in Wistar albino rat assessed as mortality up to 3 g/kg, po after 24 hrs; type: organism-based; conditions: in vivo, 3000 mg/kg
Summary of the method: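 Albino rats of either sex, six per group, dosed orally from 100 up to 3000 mg kg^-1 body weight. Animals were watched continuously for 8 h for signs of acute toxicity such as altered motor activity, ataxia, tremors, convulsions, sedation and lacrimation, and were checked for mortality over a 24 h period. Food was withheld for 12 h before dosing.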

SMILES	Activity (Rattus norvegicus [1]) [%]	inhibition in vivo at 100 mg/kg (Rattus norvegicus [2]) [%]	inhibition in vivo at 100 mg/kg (Rattus norvegicus [3]) [%]	Activity (Rattus norvegicus [4])	Activity (Rattus norvegicus [5]) [s]	Activity (Rattus norvegicus [6])	inhibition in vivo at 100 mg/kg (Rattus norvegicus [7]) [%]	Activity (Rattus norvegicus [8]) [s]	inhibition in vivo at 100 mg/kg (Rattus norvegicus [9]) [%]	Activity (Rattus norvegicus [10])	Activity (Rattus norvegicus [11]) [s]	Activity (Rattus norvegicus [12]) [%]	Activity (Rattus norvegicus [13])	Activity (Rattus norvegicus [14]) [s]	inhibition in vivo at 100 mg/kg (Rattus norvegicus [15]) [%]	inhibition in vivo at 100 mg/kg (Rattus norvegicus [16]) [%]	Activity (Rattus norvegicus [17])	Activity (Rattus norvegicus [18]) [s]	Activity (Rattus norvegicus [19])
Cc1ccc2c(Cc3nn4c(C=O)c(-c5ccc(Cl)cc5)nc4s3)coc2c1	193.21	48.8	3.6	Non-toxic	3.55	Non-toxic	11.4	7.867	47.2	Non-toxic	6.517	142.89	Non-toxic	5.35	24.3	42.5	Non-toxic	6.667	Non-toxic
Cc1ccc2c(Cc3nn4cc(-c5ccc(Cl)cc5)nc4s3)coc2c1	259.03	58.1	8.38	Non-toxic	3.483	Non-toxic	13.4	9.633	55.9	Non-toxic	7.95	196.31	Non-toxic	4.033	42.1	51.7	Non-toxic	8.75	Non-toxic
Cc1ccc2c(Cc3nn4c(CN5CCOCC5)c(-c5ccc(Br)cc5)nc4s3)coc2c1	203.76	52.7	8.38	Non-toxic	3.5	Non-toxic	12.4	8.15	51.2	Non-toxic	7.3	172.08	Non-toxic	4.067	31.7	43.4	Non-toxic	6.45	Non-toxic
Cc1ccc2c(Cc3nn4c(CN5CCOCC5)c(-c5ccc([N+](=O)[O-])cc5)nc4s3)coc2c1	246.62	51.2	3.6	Non-toxic	3.6	Non-toxic	5.19	9.3	48	Non-toxic	8.033	199.4	Non-toxic	5.933	24.3	41.6	Non-toxic	8.433	Non-toxic
Cc1ccc2c(Cc3nn4cc(-c5ccc([N+](=O)[O-])cc5)nc4s3)coc2c1	268.98	49.8	0	Non-toxic	4.65	Non-toxic	13.4	9.9	45.7	Non-toxic	8.35	211.21	Non-toxic	7.4	24.3	40.9	Non-toxic	9.567	Non-toxic
Cc1ccc2c(Cc3nn4c(CN5CCOCC5)c(-c5ccc(Cl)cc5)nc4s3)coc2c1	205.62	50.4	4.77	Non-toxic	3.767	Non-toxic	15.5	8.2	48	Non-toxic	6.95	159.03	Non-toxic	5.45	28.9	43.4	Non-toxic	6.767	Non-toxic
Cc1ccc2c(Cc3nn4c(CO)c(-c5ccc(Br)cc5)nc4s3)coc2c1	177.3	47.3	2.38	Non-toxic	3.667	Non-toxic	7.2	7.4	44.9	Non-toxic	6.067	126.12	Non-toxic	4.583	13.1	36.6	Non-toxic	5.917	Non-toxic
Cc1ccc2c(Cc3nn4c(CO)c(-c5ccc(Cl)cc5)nc4s3)coc2c1	165.85	58.9	9.61	Non-toxic	3.65	Non-toxic	14.5	7.133	54.3	Non-toxic	5.433	102.49	Non-toxic	4.35	28.9	45.9	Non-toxic	5.467	Non-toxic
Cc1ccc2c(Cc3nn4c(C=O)c(-c5ccc(Br)cc5)nc4s3)coc2c1	238.53	12.4	1.15	Non-toxic	3.983	Non-toxic	12.4	9.083	10.2	Non-toxic	7.55	181.4	Non-toxic	4.433	11.2	10.8	Non-toxic	6.5	Non-toxic
Cc1ccc2c(Cc3nn4cc(-c5ccc(Br)cc5)nc4s3)coc2c1	0.633	22.5	6	Non-toxic	2.65	Non-toxic	10.3	2.7	11.1	Non-toxic	2.683	0	Non-toxic	2.667	12	10.8	Non-toxic	2.583	Non-toxic
CC(C)Cc1ccc(C(C)C(=O)O)cc1 (stereo not drawn) [IBUPROFEN]	–	72.9	42.1	–	–	–	42.3	–	66.1	–	–	–	–	–	42.9	60	–	–	–
CS(=O)(=O)Nc1ccc([N+](=O)[O-])cc1Oc1ccccc1 [NIMESULIDE]	260.9	–	–	–	5.1	–	–	9.683	–	–	8.55	218.67	–	7.683	–	–	–	8.65	–
